Cneo AK release – Cryptococcus neoformans lysis via adenylate kinase release; C. neoformans lysis, adenylate kinase release luminescence, 4 h; normalised: neutral wells 0, clomiphene wells 100; lysis activity, % at 15 µM; actives 0.2% (n = 360,000); AID 651654;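 active = mean lysis activity across replicates of at least 80%, whatever share of replicates individually reach that level; inactive = mean lysis activity below 80%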
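Assay system: log-phase C. neoformans yeast / Quantity: yeast cell density of 5 × 10^6 cells/mL / Medium: fresh YPD growth medium / Compound: single dose / Timing: static 4 h at 37 °C with compound, 1 h detection / Measured by: adenylate kinase release luminescence / Read-out: lysis from increased AK signal / Benchmarks: Clomiphene as positive lysis control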
CaV13 ICDI inh – Primary screen for inhibitors of IQ motif and Ca2+-dependent inactivation inhibitor domain binding in CACNA1D, Förster resonance energy transfer in living cells, … | inhibition, % at 12.3 µM | HEK cells, CFP/YFP FRET ICDI-IQ, plate reader, 10 min; percent FRET-ratio fall versus neutral wells | AID 743397 | actives 0.098% (n = 340,000);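 active = mean replicate inhibition of at least 30% and at least 1% of replicates passing that level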;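 note: 0% = median of the neutral control wells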
rRNA inh HTS – inhibits bacterial ribosomal RNA function over humanized ribosomes | E. coli WT GFP vs humanized-ribosome RFP mutants, fluorescence, 24 h; stronger effect = lower value; DMSO median 0, no signal -100 | GFP signal change (wild-type ribosome), % (no concentration beside the values) | actives 1.6% (n = 350,000) | AID 720706;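 active = significant combined selectivity score with lowered wild-type GFP, culture density cut under 30%, mutant RFP and density less affected; inactive = any of these conditions unmet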
CFTR F508del cor – CFTR F508del correction in bronchial cells; actives 0.36% (n = 350,000); CFBE cells, YFP halide quenching; stimulated with forskolin plus potentiator P3; % fluorescence drop versus neutral controls; activity (quench increase), % at 7.58 µM;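 active = mean added fluorescence quench of at least 8% versus neutral control, with both replicates also reaching 8%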;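 note: cells transiently co-express mutant CFTR-F508del with the halide-sensitive YFP; corrector assay measuring rescue of mutant channel to the surface after 24 h compound exposure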
The depositor's hits bear a star; nt = no result shown; + = active, no number. Sampled rows, rich in hits. Any-hit rate of the full collection: about 1.7%.

SMILES | Cneo AK release | CaV13 ICDI inh | rRNA inh HTS | CFTR F508del cor
COc1cccc(NC(=O)N(C)C[C@@H]2Oc3cc(C#CC4(O)CCCC4)ccc3S(=O)(=O)N([C@@H](C)CO)C[C@@H]2C)c1 | -1.0 | nt | -0.1 | -2.3
COc1ccc(NC(=O)O[C@@H](C)[C@@H]2CN3CCc4c([nH]c5ccc(-c6ccc(OC)cc6)cc45)[C@@H]3C[C@@H]2N(C)C(=O)Nc2ccc(OC)cc2)cc1 | -1.9 | -6.0 | -26.6* | 3.5
Cc1cc(=O)oc2c3c(cc(OCC(=O)NC(Cc4ccc(Cl)cc4)C(=O)O)c12)OC(C)(C)CC3 (stereo not drawn) | 3.2 | nt | -38.5* | 1.5
O=C(NC[C@@H]1[C@H](c2ccccc2)[C@@H](CO)N1C(=O)C1CCC1)NC1CCCC1 | 0.3 | nt | -1.8 | 1.9
COc1ccc(N=C2C(=O)N3CCCc4cccc2c43)cc1 | nt | -2.1 | -1.9 | 11.9*
COCC(=O)Nc1ccc2c(c1)OC[C@H](C)N(C(=O)c1ccncc1)C[C@@H](C)[C@H](OC)CN(C)C2=O | -0.8 | nt | -0.6 | 0.1
Cc1noc(C)c1NC(=O)Nc1ccc2c(c1)C(=O)N([C@@H](C)CO)C[C@@H](C)[C@H](CN(C)C(=O)Nc1ccc(F)cc1)OCCCC[C@@H](C)O2 | 0.1 | nt | -1.1 | 0.2
CCC1(C)Cc2ccccc2-c2nc(NCCCO)n(-c3ccccc3)c(=O)c21 (stereo not drawn) | -0.5 | -4.4 | nt | nt
CCOc1ccc(C(=O)OCC(=O)Nc2ccc3c(c2)OCCO3)cc1OC | 1.9 | -5.3 | 1.4 | -1.3
O=C(NCC(c1ccc(F)cc1)N1CCOCC1)c1ccc([N+](=O)[O-])o1 (stereo not drawn) | -19.8 | -9.4 | -18.1* | -9.7
Cc1cc2c(s1)Nc1ccccc1N=C2N1CCN(C)CC1 | 1.3 | -4.8 | nt | 9.4*
COc1ccc2c3c([nH]c2c1)[C@@H](CO)N(C(=O)Nc1ccc(F)cc1)CC31CN(C(=O)Cc2ccncc2)C1 | nt | nt | -2.5 | 0.2
COc1cc(CNCc2ccccn2)ccc1OCc1c(Cl)cccc1Cl | 0.0 | -7.4 | -46.0* | 0.9
CO[C@@H]1CN(C)C(=O)c2cc(NC(=O)C3CCC3)ccc2OC[C@@H](C)N(C)C[C@@H]1C | nt | nt | 0.2 | -1.4
Cc1cc(OCC(=O)N(C)Cc2ccccc2)ccc1Br | -1.2 | -4.7 | -25.6 | 2.6
CCNC(=O)[C@@H]1[C@@H](CO)[C@@H]2Cn3c(ccc(-c4cccc(C(=O)N(C)C)c4)c3=O)[C@H]1N2 | nt | nt | 4.0 | 0.2
Cc1cnc(NC(=O)Cc2c[nH]c3ccccc23)s1 | 4.3 | -6.5 | -22.4* | -0.7
C/C(=N\NC(=O)c1cc(-c2cccs2)nc2ccccc12)c1ccccn1 | -3.3 | -4.2 | 6.7 | 11.8*
C[C@@H]1CCCCO[C@@H](CN(C)C(=O)Cc2ccccc2)[C@@H](C)CN([C@H](C)CO)C(=O)c2cc(NC(=O)NC3CCCCC3)ccc2O1 | -11.0 | nt | -1.0 | -0.2
O=C(c1ccccc1)N1CCN(C(=O)N2CCOCC2)CC1 | 1.1 | -4.1 | nt | nt
O=C(NCCCN1CCCC1=O)c1cc(S(=O)(=O)N2CCOCC2)ccc1Cl | 0.6 | nt | 8.6 | 1.7
O=C1/C(=C\c2cccc(O)c2)SC(=S)N1Cc1ccccc1 | 45.6 | -20.5 | -20.0* | 1.3
O=C(N/N=C/c1ccc(O)cc1)c1cc(C23CC4CC(CC(C4)C2)C3)[nH]n1 | nt | -1.8 | -32.3* | 1.6
COc1cccc(S(=O)(=O)N(C)C[C@@H]2Oc3cc(C4=CCCC4)ccc3S(=O)(=O)N([C@@H](C)CO)C[C@@H]2C)c1 | -1.6 | nt | 5.2 | 1.5
Cc1ccc2c(c1)Sc1c(ccc3ccccc13)N2 | -2.4 | -5.8 | -27.0* | 0.6
SMILES | Cneo AK release | CaV13 ICDI inh | rRNA inh HTS | CFTR F508del cor
C/C=C/c1ccc2c(c1)O[C@H](CN(C)CC1CCOCC1)[C@H](C)CN([C@H](C)CO)S2(=O)=O | 6.3 | nt | 2.3 | 0.9
Cc1ccc(CSc2nnc(CCNC(=O)OC(C)(C)C)o2)cc1 | -5.6 | -20.3 | -24.9* | -1.7
CC(C)NC(=O)N(C)C[C@H]1Oc2c(NC(=O)C3CCCCC3)cccc2C(=O)N([C@H](C)CO)C[C@H]1C | 114.4* | nt | 1.8 | -1.7
O=C(NCC1CCOCC1)c1cc(COc2cccc(C(F)(F)F)c2)on1 | -0.5 | -2.9 | -2.5 | 2.9
COc1ccc(C(=O)c2cc([N+](=O)[O-])ccc2N2CCOCC2)cc1 | nt | -1.9 | -19.1* | 10.8*
CO[C@@H]1CN(C)C(=O)c2ccc(NC(=O)C3CCCC3)cc2OC[C@H](C)N(C)C[C@H]1C | -2.4 | nt | -2.3 | 0.7
O=C(COC(=O)c1nc(Cl)ccc1Cl)Nc1ccccc1OC(F)F | 4.8 | -6.5 | -19.1* | -2.1
COc1ccc(CCNC(=O)c2ccc(CSc3ccccc3)o2)cc1 | nt | -5.9 | -37.3* | 0.7
COCC#Cc1cnc2c(c1)C(=O)N([C@@H](C)CO)C[C@H](C)[C@H](CN(C)C(=O)c1cccc(F)c1)O2 | -4.5 | nt | 0.7 | -0.4
CN1CCN(C(=O)C[C@@H]2CC[C@H]3[C@@H](COC[C@H](O)CN3S(=O)(=O)c3cccc(Cl)c3)O2)CC1 | 0.5 | nt | 3.1 | -1.6
O=C(CN1CCN(c2nc(-c3ccccc3)cs2)CC1)NNC(=O)c1ccc(Br)cc1 | -0.4 | -10.3 | nt | nt
CCOC(=O)c1nc2c(ccc3ccccc32)cc1C | -2.2 | -5.0 | -31.2* | -2.9
Cc1noc(C)c1S(=O)(=O)Nc1ccc2c(c1)C(=O)N([C@@H](C)CO)C[C@@H](C)[C@H](CN(C)C(=O)c1ccccc1)OCCCC[C@H](C)O2 | -5.7 | nt | -3.3 | -0.4
NC(=NCCc1c[nH]c2ccccc12)NC(=O)c1ccc(F)cc1 | -5.9 | -3.5 | -32.9* | -0.9
Cc1cccc(N2C(=O)C(O)=C(C(=O)c3cccs3)C2c2ccccc2)n1 (stereo not drawn) | nt | -14.6 | -31.6* | -0.8
Cc1ccc(/C=N/NC(=O)c2c(-c3ccccc3)noc2C)c(O)c1 | -4.8 | -5.9 | -39.4 | 11.3*
COc1ccccc1C#Cc1ccc([C@@H]2[C@@H](CO)N3CCCCN(C(=O)C4CCCC4)C[C@H]23)cc1 | 3.1 | nt | nt | 3.1
C[C@@H]1CCCCO[C@@H](CN(C)S(=O)(=O)c2cccs2)[C@@H](C)CN([C@@H](C)CO)C(=O)c2cc(NC(=O)CCCN(C)C)ccc2O1 | -0.4 | nt | 0.2 | -0.9
Cc1cc(NC(=O)COC(=O)CSCc2ccc(Cl)c(Cl)c2)no1 | -2.6 | -7.2 | -22.4* | -0.4
Cc1nn(-c2ccccc2)c(N)c1Sc1ccccc1[N+](=O)[O-] | nt | -2.6 | -37.0* | nt
